Source: ChEMBL document CHEMBL4689842, “EUbOPEN Chemogenomics Library wave 1” (2021)
Values joined by “and” are separate entries in the source; they are usually repeats but may differ in a detail not shown here. Equal values may be shown once.

Tested on: HEK-293T
Experiment: Multiplex assay against HEK293T;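 on Population Tubulin-Different-Phenotype (%): share of the cells with healthy nuclei that show this phenotype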
Format: toxicity, cell-based
Conditions: human
Outline: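 Cells stained live at seeding with Hoechst33342, BioTracker Green Microtubule Cytoskeleton Dye, MitoTracker Red and Annexin V Alexa Fluor 680 were imaged on a CQ1 microscope at 37°C and 5% CO2 after compound addition. Their classification by CellPathfinder machine-learning gating ran from Hoechst high-intensity objects versus normal cells, to healthy, pyknosed or fragmented nuclei among normal cells, to mitotic or apoptotic among pyknosed cells. Tubulin, mitochondrial-mass and membrane-permeability phenotypes are per cents of healthy-nucleus cells.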

[1] = 12 h, 1 µM, compound concentration 1 uM, replicate 1
[2] = 12 h, 1 µM, compound concentration 1 uM, replicate 2
[3] = 12 h, 10 µM, compound concentration 10 uM, replicate 1
[4] = 12 h, 10 µM, compound concentration 10 uM, replicate 2
[5] = 24 h, 1 µM, compound concentration 1 uM, replicate 1
[6] = 24 h, 1 µM, compound concentration 1 uM, replicate 2
[7] = 24 h, 10 µM, compound concentration 10 uM, replicate 1
[8] = 24 h, 10 µM, compound concentration 10 uM, replicate 2
[9] = 48 h, 1 µM, compound concentration 1 uM, replicate 1
[10] = 48 h, 1 µM, compound concentration 1 uM, replicate 2
[11] = 48 h, 10 µM, compound concentration 10 uM, replicate 1
[12] = 48 h, 10 µM, compound concentration 10 uM, replicate 2

## CN(C)C(=O)C(CCN1CCC(O)(c2ccc(Cl)cc2)CC1)(c1ccccc1)c1ccccc1.Cl [LOPERAMIDE HYDROCHLORIDE]
[1]
  Population Apoptotic (%): 70%
  Population Fragmented Nuclei (%): 10%
  Population Healthy Nuclei (%): 37%
  Population Hoechst High Intensity Objects (%): 16%
  Population Membrane Permeable-Phenotype (%): 2%
  Population Mitochondria Different-Phenotype (%): 92%
  Population Mitotic Cells (%): 29%
  Population Normal (%): 83%
  Population Pyknosed Nuclei (%): 51%
  Population Tubulin-Different-Phenotype (%): 83%
  Total Cell Count: 254
[2]
  Population Apoptotic (%): 56%
  Population Fragmented Nuclei (%): 4%
  Population Healthy Nuclei (%): 30%
  Population Hoechst High Intensity Objects (%): 0%
  Population Membrane Permeable-Phenotype (%): 6%
  Population Mitochondria Different-Phenotype (%): 95%
  Population Mitotic Cells (%): 43%
  Population Normal (%): 99%
  Population Pyknosed Nuclei (%): 65%
  Population Tubulin-Different-Phenotype (%): 85%
  Total Cell Count: 208
[3]
  Population Apoptotic (%): 91%
  Population Fragmented Nuclei (%): 10%
  Population Healthy Nuclei (%): 7%
  Population Hoechst High Intensity Objects (%): 20%
  Population Membrane Permeable-Phenotype (%): 0%
  Population Mitochondria Different-Phenotype (%): 100%
  Population Mitotic Cells (%): 8%
  Population Normal (%): 79%
  Population Pyknosed Nuclei (%): 82%
  Population Tubulin-Different-Phenotype (%): 86%
  Total Cell Count: 258
[4]
  Population Apoptotic (%): 98%
  Population Fragmented Nuclei (%): 6%
  Population Hoechst High Intensity Objects (%): 15%
  Population Mitotic Cells (%): 1%
  Population Normal (%): 84%
  Population Pyknosed Nuclei (%): 86%
  Population Tubulin-Different-Phenotype (%): 70%
  Total Cell Count: 158
[5]
  Population Apoptotic (%): 73%
  Population Fragmented Nuclei (%): 11%
  Population Healthy Nuclei (%): 35%
  Population Hoechst High Intensity Objects (%): 16%
  Population Membrane Permeable-Phenotype (%): 1%
  Population Mitochondria Different-Phenotype (%): 90%
  Population Mitotic Cells (%): 26%
  Population Normal (%): 83%
  Population Pyknosed Nuclei (%): 53%
  Population Tubulin-Different-Phenotype (%): 80%
  Total Cell Count: 259
[6]
  Population Apoptotic (%): 65%
  Population Fragmented Nuclei (%): 3%
  Population Healthy Nuclei (%): 48%
  Population Hoechst High Intensity Objects (%): 0%
  Population Membrane Permeable-Phenotype (%): 3%
  Population Mitochondria Different-Phenotype (%): 94%
  Population Mitotic Cells (%): 34%
  Population Normal (%): 99%
  Population Pyknosed Nuclei (%): 47%
  Population Tubulin-Different-Phenotype (%): 89%
  Total Cell Count: 242
[7]
  Population Apoptotic (%): 88%
  Population Fragmented Nuclei (%): 16%
  Population Healthy Nuclei (%): 8%
  Population Hoechst High Intensity Objects (%): 23%
  Population Membrane Permeable-Phenotype (%): 0%
  Population Mitochondria Different-Phenotype (%): 100%
  Population Mitotic Cells (%): 11%
  Population Normal (%): 76%
  Population Pyknosed Nuclei (%): 75%
  Population Tubulin-Different-Phenotype (%): 73%
  Total Cell Count: 297
[8]
  Population Apoptotic (%): 96%
  Population Fragmented Nuclei (%): 7%
  Population Hoechst High Intensity Objects (%): 12%
  Population Mitochondria Different-Phenotype (%): 91%
  Population Mitotic Cells (%): 3%
  Population Normal (%): 87%
  Population Pyknosed Nuclei (%): 84%
  Population Tubulin-Different-Phenotype (%): 75%
  Total Cell Count: 162
[9]
  Population Apoptotic (%): 75%
  Population Fragmented Nuclei (%): 16%
  Population Healthy Nuclei (%): 45%
  Population Hoechst High Intensity Objects (%): 16%
  Population Membrane Permeable-Phenotype (%): 0%
  Population Mitochondria Different-Phenotype (%): 86%
  Population Mitotic Cells (%): 24%
  Population Normal (%): 83%
  Population Pyknosed Nuclei (%): 37%
  Population Tubulin-Different-Phenotype (%): 80%
  Total Cell Count: 322
[10]
  Population Apoptotic (%): 71%
  Population Fragmented Nuclei (%): 6%
  Population Healthy Nuclei (%): 69%
  Population Hoechst High Intensity Objects (%): 3%
  Population Membrane Permeable-Phenotype (%): 1%
  Population Mitochondria Different-Phenotype (%): 83%
  Population Mitotic Cells (%): 28%
  Population Normal (%): 96%
  Population Pyknosed Nuclei (%): 23%
  Population Tubulin-Different-Phenotype (%): 89%
  Total Cell Count: 305
[11]
  Population Apoptotic (%): 85%
  Population Fragmented Nuclei (%): 25%
  Population Healthy Nuclei (%): 0%
  Population Hoechst High Intensity Objects (%): 24%
  Population Membrane Permeable-Phenotype (%): 0%
  Population Mitochondria Different-Phenotype (%): 100%
  Population Mitotic Cells (%): 14%
  Population Normal (%): 75%
  Population Pyknosed Nuclei (%): 73%
  Population Tubulin-Different-Phenotype (%): 0%
  Total Cell Count: 315
[12]
  Population Apoptotic (%): 98%
  Population Fragmented Nuclei (%): 9%
  Population Healthy Nuclei (%): 7%
  Population Hoechst High Intensity Objects (%): 19%
  Population Mitochondria Different-Phenotype (%): 90%
  Population Mitotic Cells (%): 1%
  Population Normal (%): 80%
  Population Pyknosed Nuclei (%): 82%
  Population Tubulin-Different-Phenotype (%): 72%
  Total Cell Count: 181

## C[C@H]1Oc2cc(cnc2N)-c2c(nn(C)c2C#N)CN(C)C(=O)c2ccc(F)cc21 [LORLATINIB]
[1]
  Population Apoptotic (%): 21% and 18%
  Population Fragmented Nuclei (%): 16% and 9%
  Population Healthy Nuclei (%): 66% and 76%
  Population Hoechst High Intensity Objects (%): 11% and 7%
  Population Membrane Permeable-Phenotype (%): 7% and 4%
  Population Mitochondria Different-Phenotype (%): 3% and 5%
  Population Mitotic Cells (%): 78% and 81%
  Population Normal (%): 88% and 92%
  Population Pyknosed Nuclei (%): 17% and 14%
  Population Tubulin-Different-Phenotype (%): 2% and 3%
  Total Cell Count: 529 and 617
[2]
  Population Apoptotic (%): 5% and 14%
  Population Fragmented Nuclei (%): 6% and 7%
  Population Healthy Nuclei (%): 87%
  Population Hoechst High Intensity Objects (%): 2%
  Population Membrane Permeable-Phenotype (%): 3% and 1%
  Population Mitochondria Different-Phenotype (%): 7% and 6%
  Population Mitotic Cells (%): 94% and 85%
  Population Normal (%): 97%
  Population Pyknosed Nuclei (%): 6% and 5%
  Population Tubulin-Different-Phenotype (%): 9%
  Total Cell Count: 1515 and 1456
[5]
  Population Apoptotic (%): 18% and 15%
  Population Fragmented Nuclei (%): 12% and 7%
  Population Healthy Nuclei (%): 75% and 82%
  Population Hoechst High Intensity Objects (%): 3% and 4%
  Population Membrane Permeable-Phenotype (%): 10% and 9%
  Population Mitochondria Different-Phenotype (%): 2% and 5%
  Population Mitotic Cells (%): 81% and 84%
  Population Normal (%): 96% and 95%
  Population Pyknosed Nuclei (%): 12% and 9%
  Population Tubulin-Different-Phenotype (%): 5% and 4%
  Total Cell Count: 614 and 730
[6]
  Population Apoptotic (%): 3% and 7%
  Population Fragmented Nuclei (%): 14% and 18%
  Population Healthy Nuclei (%): 80% and 78%
  Population Membrane Permeable-Phenotype (%): 8% and 3%
  Population Mitochondria Different-Phenotype (%): 1%
  Population Mitotic Cells (%): 96% and 92%
  Population Pyknosed Nuclei (%): 4% and 3%
  Population Tubulin-Different-Phenotype (%): 9% and 3%
  Total Cell Count: 2424 and 2417
